Test results taken from ChEMBL document CHEMBL1138024, “Aryl urea analogs with broad-spectrum antibacterial activity” (Bioorg Med Chem Lett, 2004).
Converted amounts (≈) assume the structure as drawn. Values belong to the compound of their own block, whether it stands above or below them.

Key:
Assay type in all cases: functional
Staphylococcus aureus [1] = assay: In vitro antibacterial activity against Staphylococcus aureus; value ranges from 12-25 uM
Enterococcus faecalis [2] = assay: Minimum inhibitory concentration against Enterococcus faecalis ATCC 29212; value ranges from 3-6 uM
Mus musculus [3] = assay: In vivo antibacterial activity (Staphylococcus aureus) in a lethal murine model at a dose of 150 mg/kg; activity expressed as no. of mice alive/total tested; 4/10
Klebsiella pneumoniae [4] = assay: Minimum inhibitory concentration against Klebsiella pneumoniae ATCC 13383; value ranges from 3-6 uM
Mus musculus [5] = assay: In vivo antibacterial activity (Staphylococcus aureus) in a lethal murine model at a dose of 9.4 mg/kg; activity expressed as no. of mice alive/total tested; 4/10
Pseudomonas aeruginosa = assay: Minimum inhibitory concentration against Pseudomonas aeruginosa ATCC 25416
Mus musculus [6] = assay: In vivo antibacterial activity (Staphylococcus aureus) in a lethal murine model at a dose of 18.8 mg/kg; activity expressed as no. of mice alive/total tested; 6/10
Streptococcus pyogenes [7] = assay: Minimum inhibitory concentration against Streptococcus pyogenes ATCC 49399; value ranges from 3-6 uM
Proteus vulgaris = assay: Minimum inhibitory concentration against Proteus vulgaris ATCC 8427; value ranges from 12-25 uM
Staphylococcus aureus [8] = assay: Minimum inhibitory concentration against Staphylococcus aureus ATCC 13709; value ranges from 3-6 uM
Staphylococcus aureus [9] = assay: Minimum inhibitory concentration against Staphylococcus aureus ATCC 13709 (+4% BSA); value ranges from 25-50 uM
In short: (§1)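 Same microdilution MIC against S. aureus ATCC 13709, but with 4% bovine serum albumin in the wells. Compound in 0.5% DMSO in water, inoculum about 10³–10⁴ CFU/well, duplicates. Growth was read as A595 after 20–24 h at 37°C against a compound-free control. MIC is reported as the range between full inhibition and viable growth.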

Staphylococcus aureus [10] = assay: In vitro antibacterial activity against Staphylococcus aureus; value ranges from 6-12 uM
Mus musculus [11] = assay: In vivo antibacterial activity (Staphylococcus aureus) in a lethal murine model at a dose of 4.6 mg/kg; activity expressed as no. of mice alive/total tested; 3/10
Enterococcus faecium [12] = assay: Minimum inhibitory concentration against Enterococcus faecium ATCC 6569
Escherichia coli [13] = assay: Minimum inhibitory concentration against Escherichia coli ATCC 25922; value ranges from 12-25 uM
Mus musculus [14] = assay: In vivo antibacterial activity (Staphylococcus aureus) in a lethal murine model at a dose of 37.6 mg/kg; activity expressed as no. of mice alive/total tested; 6/10
Huh-7 [15] = assay: Cytotoxic concentration against Huh7 cells at 48 hours in MTT assay; conditions: Homo sapiens, Huh-7, 48 h
Mus musculus [16] = assay: In vivo antibacterial activity (Staphylococcus aureus) in a lethal murine model at a dose of 75 mg/kg; activity expressed as no. of mice alive/total tested; 7/10
Staphylococcus aureus [17] = assay: In vitro antibacterial activity against Staphylococcus aureus; value ranges from 3-6 uM
Staphylococcus aureus [18] = assay: In vitro antibacterial activity against Staphylococcus aureus
Staphylococcus aureus [19] = assay: In vitro antibacterial activity against Staphylococcus aureus; value ranges from 50-100 uM
Staphylococcus aureus [20] = assay: In vitro antibacterial activity against Staphylococcus aureus; value ranges from 25-50 uM
Mus musculus [21] = assay: In vivo antibacterial activity (Staphylococcus aureus) in a lethal murine model at a dose of 4.6 mg/kg; activity expressed as no. of mice alive/total tested; 0/10
Klebsiella pneumoniae [22] = assay: Minimum inhibitory concentration against Klebsiella pneumoniae ATCC 13383; value ranges from 6-12 uM
Mus musculus [23] = assay: In vivo antibacterial activity (Staphylococcus aureus) in a lethal murine model at a dose of 9.4 mg/kg; activity expressed as no. of mice alive/total tested; 2/10
Huh-7 [24] = assay: Cytotoxic concentration against Huh7 cells at 48 hours in MTT assay; value ranges from 25-50 uM; conditions: Homo sapiens, Huh-7, 48 h
Escherichia coli [25] = assay: Minimum inhibitory concentration against Escherichia coli ATCC 25922; value ranges from 6-12 uM
Mus musculus [26] = assay: In vivo antibacterial activity (Staphylococcus aureus) in a lethal murine model at a dose of 75 mg/kg; activity expressed as no. of mice alive/total tested; 3/10
Mus musculus [27] = assay: In vivo antibacterial activity (Staphylococcus aureus) in a lethal murine model at a dose of 18.8 mg/kg; activity expressed as no. of mice alive/total tested; 4/10
Staphylococcus aureus [28] = assay: Minimum inhibitory concentration against Staphylococcus aureus ATCC 13709 (+4% BSA); value ranges from 12-25 uM; in short: as §1
Enterococcus faecalis [29] = assay: Minimum inhibitory concentration against Enterococcus faecalis ATCC 29212
Mus musculus [30] = assay: In vivo antibacterial activity (Staphylococcus aureus) in a lethal murine model at a dose of 37.6 mg/kg; activity expressed as no. of mice alive/total tested; 3/10
Enterococcus faecalis [31] = assay: Minimum inhibitory concentration against Enterococcus faecalis ATCC 29212; value ranges from 6-12 uM
Enterococcus faecium [32] = assay: Minimum inhibitory concentration against Enterococcus faecium ATCC 6569; value ranges from 3-6 uM
Staphylococcus aureus [33] = assay: Minimum inhibitory concentration against Staphylococcus aureus ATCC 13709 (+4% BSA); value ranges from 50-100 uM; in short: as §1
Staphylococcus aureus [34] = assay: Minimum inhibitory concentration against Staphylococcus aureus ATCC 13709 (+4% BSA); value ranges from 3-6 uM
Klebsiella pneumoniae [35] = assay: Minimum inhibitory concentration against Klebsiella pneumoniae ATCC 13383
Escherichia coli [36] = assay: Minimum inhibitory concentration against Escherichia coli ATCC 25922
Streptococcus pyogenes [37] = assay: Minimum inhibitory concentration against Streptococcus pyogenes ATCC 49399; value ranges from 1.5-3 uM
Mus musculus [38] = assay: In vivo antibacterial activity (Staphylococcus aureus) in a lethal murine model at a dose of 2 mg/kg; activity expressed as no. of mice alive/total tested; 10/10

MIC (Staphylococcus aureus [1]): 25 µM (≈ 11.9 µg/mL)
SMILES: Fc1cccc(N/C(S)=N/CCCNCc2cc(Br)cc(Br)c2)c1

SMILES: CN(CCCNC(=O)Nc1ccc(C(F)(F)F)cc1)CCCOc1ccc(Br)cc1Br
MIC (Enterococcus faecalis [2]): 6 µM (≈ 3.4 µg/mL)
No. of animals alive (Mus musculus [3]): 4
MIC (Klebsiella pneumoniae [4]): 6 µM (≈ 3.4 µg/mL)
No. of animals alive (Mus musculus [5]): 4
MIC (Pseudomonas aeruginosa): > 100 µM
No. of animals alive (Mus musculus [6]): 6
MIC (Streptococcus pyogenes [7]): 6 µM (≈ 3.4 µg/mL)
MIC (Proteus vulgaris): 25 µM (≈ 14.2 µg/mL)
MIC (Staphylococcus aureus [8]): 6 µM (≈ 3.4 µg/mL)
MIC (Staphylococcus aureus [9]): 50 µM (≈ 28.4 µg/mL)
MIC (Staphylococcus aureus [10]): 12 µM (≈ 6.81 µg/mL)
No. of animals alive (Mus musculus [11]): 3
MIC (Enterococcus faecium [12]): > 100 µM
MIC (Escherichia coli [13]): 25 µM (≈ 14.2 µg/mL)
No. of animals alive (Mus musculus [14]): 6
CC50 (Huh-7 [15]): > 100 µM
No. of animals alive (Mus musculus [16]): 7

MIC (Staphylococcus aureus [1]): 25 µM (≈ 11.8 µg/mL)
SMILES: Cc1ccc(N/C(S)=N/CCCNCc2cc(Br)cc(Br)c2)cc1

MIC (Staphylococcus aureus [10]): 12 µM (≈ 5.9 µg/mL)
SMILES: S=C(NCCCNCc1cc(Br)cc(Br)c1)Nc1ccc(Cl)cc1

MIC (Staphylococcus aureus [17]): 6 µM (≈ 2.61 µg/mL)
SMILES: O=C(NCCCNCc1ccc(OC(F)(F)F)cc1)Nc1ccc(C(F)(F)F)cc1

MIC (Staphylococcus aureus [1]): 25 µM (≈ 12.3 µg/mL)
SMILES: S=C(NCCCNCc1cc(Br)cc(Br)c1)Nc1ccccc1Cl

MIC (Staphylococcus aureus [18]): > 100 µM
SMILES: COc1ccccc1/N=C(\S)NCCCNCc1cc(Br)cc(Br)c1

MIC (Staphylococcus aureus [10]): 12 µM (≈ 6.3 µg/mL)
SMILES: O=C(NCCCNCc1cc(Br)cc(Br)c1)Nc1ccc(OC(F)(F)F)cc1

MIC (Staphylococcus aureus [19]): 100 µM (≈ 48.7 µg/mL)
SMILES: O=C(NCCCNCc1cc(C(F)(F)F)cc(C(F)(F)F)c1)Nc1ccc(C(F)(F)F)cc1

MIC (Staphylococcus aureus [19]): 100 µM (≈ 41.1 µg/mL)
SMILES: COc1cc(CNCCCNC(=O)Nc2ccc(C(F)(F)F)cc2)cc(OC)c1

MIC (Staphylococcus aureus [17]): 6 µM (≈ 3.32 µg/mL)
SMILES: O=C(NCCCNCCCOc1ccc(Br)cc1Br)Nc1ccc(C(F)(F)F)cc1

MIC (Staphylococcus aureus [1]): 25 µM (≈ 9.86 µg/mL)
SMILES: CN(C)c1ccc(CNCCCNC(=O)Nc2ccc(C(F)(F)F)cc2)cc1

MIC (Staphylococcus aureus [1]): 25 µM (≈ 12.6 µg/mL)
SMILES: O=[N+]([O-])c1ccc(N/C(S)=N/CCCNCc2cc(Br)cc(Br)c2)cc1

MIC (Staphylococcus aureus [1]): 25 µM (≈ 13.4 µg/mL)
SMILES: S=C(NCCCNCc1cc(Br)cc(Br)c1)Nc1ccc(Br)cc1

MIC (Staphylococcus aureus [10]): 12 µM (≈ 5.04 µg/mL)
SMILES: O=C(NCCCNCc1cc(Cl)cc(Cl)c1)Nc1ccc(C(F)(F)F)cc1

MIC (Staphylococcus aureus [20]): 50 µM (≈ 24.1 µg/mL)
SMILES: N#Cc1ccc(NC(=S)NCCCNCc2cc(Br)cc(Br)c2)cc1

MIC (Staphylococcus aureus [19]): 100 µM (≈ 35.1 µg/mL)
SMILES: O=C(NCCCNCc1ccccc1)Nc1ccc(C(F)(F)F)cc1

MIC (Staphylococcus aureus [10]): 12 µM (≈ 6.11 µg/mL)
SMILES: O=C(NCCCNCc1cc(Br)cc(Br)c1)Nc1cccc(C(F)(F)F)c1

SMILES: O=C(NCCCNCc1ccc(-c2ccccc2)cc1)Nc1ccc(C(F)(F)F)cc1
No. of animals alive (Mus musculus [21]): 0
MIC (Klebsiella pneumoniae [22]): 12 µM (≈ 5.13 µg/mL)
No. of animals alive (Mus musculus [23]): 2
CC50 (Huh-7 [24]): 50 µM
MIC (Escherichia coli [25]): 12 µM (≈ 5.13 µg/mL)
No. of animals alive (Mus musculus [26]): 3
MIC (Pseudomonas aeruginosa): > 100 µM
MIC (Streptococcus pyogenes [7]): 6 µM (≈ 2.56 µg/mL)
MIC (Proteus vulgaris): 25 µM (≈ 10.7 µg/mL)
MIC (Staphylococcus aureus [8]): 6 µM (≈ 2.56 µg/mL)
MIC (Staphylococcus aureus [17]): 6 µM (≈ 2.56 µg/mL)
MIC (Enterococcus faecium [12]): > 100 µM
No. of animals alive (Mus musculus [27]): 4
MIC (Staphylococcus aureus [28]): 25 µM (≈ 10.7 µg/mL)
MIC (Enterococcus faecalis [29]): > 100 µM
No. of animals alive (Mus musculus [30]): 3

MIC (Staphylococcus aureus [20]): 50 µM (≈ 23.8 µg/mL)
SMILES: Fc1ccccc1/N=C(\S)NCCCNCc1cc(Br)cc(Br)c1

MIC (Staphylococcus aureus [18]): > 100 µM
SMILES: O=C(NCCCNCc1cc(Br)cc(Br)c1O)Nc1ccc(C(F)(F)F)cc1

MIC (Klebsiella pneumoniae [4]): 6 µM (≈ 2.44 µg/mL)
MIC (Enterococcus faecalis [31]): 12 µM (≈ 4.89 µg/mL)
MIC (Escherichia coli [25]): 12 µM (≈ 4.89 µg/mL)
MIC (Enterococcus faecium [32]): 6 µM (≈ 2.44 µg/mL)
MIC (Pseudomonas aeruginosa): > 100 µM
MIC (Streptococcus pyogenes [7]): 6 µM (≈ 2.44 µg/mL)
MIC (Proteus vulgaris): 25 µM (≈ 10.2 µg/mL)
MIC (Staphylococcus aureus [8]): 6 µM (≈ 2.44 µg/mL)
MIC (Staphylococcus aureus [17]): 6 µM (≈ 2.44 µg/mL)
MIC (Staphylococcus aureus [33]): 100 µM (≈ 40.7 µg/mL)
SMILES: CC(C)(C)c1ccc(CNCCCNC(=O)Nc2ccc(C(F)(F)F)cc2)cc1

SMILES: CC(=O)NCC1CN(c2ccc(N3CCOCC3)c(F)c2)C(=O)O1 (single isomer, unassigned) [LINEZOLID]
MIC (Enterococcus faecalis [2]): 6 µM (≈ 2.02 µg/mL)
MIC (Staphylococcus aureus [34]): 6 µM (≈ 2.02 µg/mL)
MIC (Klebsiella pneumoniae [35]): > 100 µM
MIC (Escherichia coli [36]): > 100 µM
MIC (Pseudomonas aeruginosa): > 100 µM
MIC (Proteus vulgaris): 25 µM (≈ 8.43 µg/mL)
MIC (Staphylococcus aureus [8]): 6 µM (≈ 2.02 µg/mL)
MIC (Streptococcus pyogenes [37]): 3 µM (≈ 1.01 µg/mL)
MIC (Staphylococcus aureus [17]): 6 µM (≈ 2.02 µg/mL)
MIC (Enterococcus faecium [12]): > 100 µM

SMILES: CN[C@H](CC(C)C)C(=O)N[C@H]1C(=O)N[C@@H](CC(N)=O)C(=O)N[C@H]2C(=O)N[C@H]3C(=O)N[C@H](C(=O)N[C@H](C(=O)O)c4cc(O)cc(O)c4-c4cc3ccc4O)[C@H](O)c3ccc(c(Cl)c3)Oc3cc2cc(c3O[C@@H]2O[C@H](CO)[C@@H](O)[C@H](O)[C@H]2O[C@H]2C[C@](C)(N)[C@H](O)[C@H](C)O2)Oc2ccc(cc2Cl)[C@H]1O [VANCOMYCIN]
No. of animals alive (Mus musculus [38]): 10
